Data: ChEMBL document CHEMBL5154861, “Overcoming Paradoxical Kinase Priming by a Novel MNK1 Inhibitor” (J Med Chem, 2022)
The source made the active and inactive calls. No cut-off for these calls is given here.

What was measured:
[1] = molecular target: T1, MAP kinase-interacting serine/threonine-protein kinase 1 (Homo sapiens, UniProt Q9BUB5); assay: Activation of MNK1 in human MDA-MB-231 cells assessed as increase in ERK expression at 25 to 100 uM incubated for 24 hrs by Western blot analysis; type: cell-based; conditions: filed as activator, dose 25-100 µM
Method in brief: (§1)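 MDA-MB-231 cells, grown in DMEM with 10% heat-inactivated FBS and pen/strep at 37 °C and 5% CO2, were seeded at 6000 cells/cm2 24 h before a 24 h inhibitor exposure. DMSO was kept below 0.5% as the vehicle control. Total lysates (RIPA-type buffer with phosphatase/protease inhibitors, 20–25 μg) were immunoblotted with phospho- and total antibodies at 1:1000, using ECL detection.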
Target sequence in this assay (Q9BUB5 whole entry, looked up): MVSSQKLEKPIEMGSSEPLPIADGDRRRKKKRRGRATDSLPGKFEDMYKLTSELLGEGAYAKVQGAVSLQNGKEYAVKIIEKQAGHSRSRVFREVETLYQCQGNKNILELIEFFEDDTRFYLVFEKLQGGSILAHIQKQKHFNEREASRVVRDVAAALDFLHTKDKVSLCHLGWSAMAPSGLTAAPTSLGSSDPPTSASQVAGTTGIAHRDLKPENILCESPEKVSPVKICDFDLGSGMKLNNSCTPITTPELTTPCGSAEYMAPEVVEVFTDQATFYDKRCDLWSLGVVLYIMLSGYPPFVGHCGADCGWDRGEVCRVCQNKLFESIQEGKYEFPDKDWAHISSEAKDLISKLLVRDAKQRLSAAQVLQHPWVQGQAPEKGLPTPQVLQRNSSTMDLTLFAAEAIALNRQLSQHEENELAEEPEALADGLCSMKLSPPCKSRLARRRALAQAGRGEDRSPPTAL

HEK293 = assay: Potentiation of MNK1/eIF4E interaction in HEK293 cells assessed as increase in MNK1 phosphorylation at T209/T214 residues at 100 nM preincubated for 24 hrs followed by UV irradiation and recovery for 40 mins by immunoprecipitation based Western blot assay; type: cell-based; conditions: Homo sapiens, filed as activator, in the assay text read “MNK1/eIF4G interaction” for “MNK1/eIF4E interaction”
Method in brief: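 HEK-293 cells were exposed to DMSO or inhibitor (100 nM) for 24 h, irradiated with UV at 60 J/m2 and recovered for 40 min at 37 °C. Endogenous eIF4G was immunoprecipitated from about 2 mg of precleared NP-40 lysate on protein A beads overnight at 4 °C. The IP and input were immunoblotted for MNK1 and p-MNK1.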

[2] = molecular target: T1, MAP kinase-interacting serine/threonine-protein kinase 1; assay: Activation of MNK1 in human MDA-MB-231 cells assessed as increase in MNK1 phosphorylation at T209/T214 residues at 1.6 to 100 uM incubated for 24 hrs by Western blot analysis; type: cell-based; conditions: filed as activator, dose 1.6-100 µM; method in brief: as §1
Target sequence in this assay (Q9BUB5 whole entry, looked up): as above

[3] = molecular target: T1, MAP kinase-interacting serine/threonine-protein kinase 1; assay: Inhibition of human recombinant full length GST-tagged MNK1 expressed in baculovirus expression system assessed as residual activity at 10 uM using S6 peptide as substrate in presence of [gamma-33P]-ATP incubated for 60 mins by radiometric scintillation counting method relative to control
Method in brief: (§2)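 Radiometric 33PanQinase assay at 10 μM compound (final 1% DMSO). The buffer was 70 mM HEPES-NaOH pH 7.5 with 3 mM MgCl2, 3 mM MnCl2, 3 μM orthovanadate, 1.2 mM DTT and 50 μg/mL PEG20000. […] Reactions ran 60 min at 30 °C, were stopped with 2% H3PO4 and read by scintillation. Residual activity was calculated against high/low controls.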
Target sequence in this assay (Q9BUB5 whole entry, looked up): as above

[4] = molecular target: T2, MAP kinase-interacting serine/threonine-protein kinase 2 (Homo sapiens, UniProt Q9HBH9); assay: Inhibition of human recombinant full length GST-tagged MNK2 expressed in insect cells assessed as residual activity at 10 uM using S6 peptide as substrate in presence of [gamma-33P]-ATP incubated for 60 mins by radiometric scintillation counting method relative to control; method in brief: as §2
Target sequence in this assay (Q9HBH9 whole entry, looked up): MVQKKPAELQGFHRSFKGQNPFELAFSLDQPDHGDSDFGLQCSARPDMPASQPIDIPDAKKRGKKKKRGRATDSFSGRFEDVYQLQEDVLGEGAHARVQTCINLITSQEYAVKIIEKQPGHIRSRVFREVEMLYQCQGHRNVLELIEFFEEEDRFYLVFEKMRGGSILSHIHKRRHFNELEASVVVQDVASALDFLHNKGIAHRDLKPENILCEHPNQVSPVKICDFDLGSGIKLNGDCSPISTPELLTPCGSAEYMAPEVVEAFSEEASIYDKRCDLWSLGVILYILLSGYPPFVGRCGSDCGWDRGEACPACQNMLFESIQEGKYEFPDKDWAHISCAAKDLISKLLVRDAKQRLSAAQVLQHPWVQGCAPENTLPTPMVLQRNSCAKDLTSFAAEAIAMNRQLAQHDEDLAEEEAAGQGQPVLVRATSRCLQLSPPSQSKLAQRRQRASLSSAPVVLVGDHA

[5] = molecular target: T3, MAP kinase-interacting serine/threonine-protein kinase 1/2 (Homo sapiens) (UniProt Q9HBH9+Q9BUB5); assay: Inhibition of MNK1/MNK2 in human MDA-MB-231 cells assessed as reduction in eIF4E phosphorylation incubated for 24 hrs by Western blot analysis; type: cell-based; conditions: dose 0.3-10 µM, DDE = dose-dependent effect; method in brief: as §1
[6] = molecular target: T2, MAP kinase-interacting serine/threonine-protein kinase 2; assay: Inhibition of human recombinant full length GST-tagged MNK2 expressed in insect cells using S6 peptide as substrate in presence of [gamma-33P]-ATP incubated for 60 mins by radiometric scintillation counting method
Method in brief: (§3)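 Ten compound concentrations from 5 × 10–5 to 1.5 × 10–9 M were tested, and residual activity was calculated from cpm relative to high and low controls.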
Target sequence in this assay (Q9HBH9 whole entry): as the sequence (Q9HBH9 whole entry, looked up) above

Homo sapiens = species: Homo sapiens; assay: Selectivity ratio of IC50 for inhibition of human recombinant full length GST-tagged MNK2 to IC50 for inhibition of human recombinant full length GST-tagged MNK1; method in brief: as §3
[7] = molecular target: T1, MAP kinase-interacting serine/threonine-protein kinase 1; assay: Inhibition of human recombinant full length GST-tagged MNK1 expressed in baculovirus expression system using S6 peptide as substrate in presence of [gamma-33P]-ATP incubated for 60 mins by radiometric scintillation counting method; method in brief: as §3
Target sequence in this assay (Q9BUB5 whole entry): as the sequence (Q9BUB5 whole entry, looked up) above

MDA-MB-231 [8] = assay: Growth inhibition of human MDA-MB-231 cells measured after 72 hrs by crystal violet staining based assay; type: functional
Method in brief: (§4)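 Cells were seeded at 6000 cells/cm2, and 24 h later were treated with a range of concentrations (DMSO below 0.5%) for 72 h. They were fixed with 4% formaldehyde for 30 min and stained with 0.5% crystal violet for 15 min. Dye was eluted in 15% acetic acid and read as OD at 595 nm. Results are from three independent experiments, reported as SD; GI50 values were derived from the curves.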

IMR-90 [9] = assay: Cytotoxicity against human IMR-90 cells assessed as reduction in cell viability at 20 uM measured after 72 hrs by crystal violet staining based assay; type: toxicity; conditions: imr-90, 72 h; method in brief: as §4
MCF7 = assay: Growth inhibition of human MCF7 cells measured after 72 hrs by crystal violet staining based assay; type: functional; method in brief: as §4
MDA-MB-468 = assay: Growth inhibition of human MDA-MB-468 cells measured after 72 hrs by crystal violet staining based assay; type: functional; method in brief: as §4
MDA-MB-231 [10] = assay: Cytotoxicity against human MDA-MB-231 cells assessed as reduction in cell viability measured after 72 hrs by crystal violet staining based assay; type: functional; conditions: dose 2.5-40 µM, DDE = dose-dependent effect; method in brief: as §4
[11] = molecular target: T3, MAP kinase-interacting serine/threonine-protein kinase 1/2 (Homo sapiens); assay: Inhibition of MNK1/MNK2 in human MDA-MB-468 cells assessed as inhibition of eIF4E phosphorylation incubated for 24 hrs by Western blot analysis; type: cell-based; conditions: dose 0.3-10 µM, DDE = dose-dependent effect
[12] = molecular target: T3, MAP kinase-interacting serine/threonine-protein kinase 1/2 (Homo sapiens); assay: Inhibition of MNK1/MNK2 in human IMR-90 cells assessed as inhibition of eIF4E phosphorylation incubated for 24 hrs by Western blot analysis; type: cell-based; conditions: dose 0.3-10 µM, DDE = dose-dependent effect
[13] = molecular target: T1, MAP kinase-interacting serine/threonine-protein kinase 1; assay: Inhibition of MNK1 in human MDA-MB-231 cells assessed as inhibition of eIF4E phosphorylation at 10 uM by Western blot analysis; type: cell-based; conditions: time 0.5-72 hrs, TDE = time-dependent effect
Method in brief: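 MDA-MB-231 cells were exposed to 10 μM inhibitor for various times. Phospho-eIF4E (Ser209) versus total eIF4E was then assessed by immunoblot of total lysates (20–25 μg protein), with ECL detection.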
Target sequence in this assay (Q9BUB5 whole entry, looked up): as above

IMR-90 [14] = assay: Cytotoxicity against human IMR-90 cells assessed as reduction in cell viability measured after 72 hrs by crystal violet staining based assay; type: functional; method in brief: as §4
[15] = molecular target: Eukaryotic translation initiation factor 4E (Homo sapiens) (UniProt P06730); assay: Inhibition of eIF4E phosphorylation in human MDA-MB-231 cells at 5 to 20 uM pretreated for 3 hrs followed by UV irradiation and recovery for 40 mins with compound by Western blot analysis; type: cell-based; conditions: dose 5-20 µM, time 220.0 min
Chain of Eukaryotic translation initiation factor 4E (Homo sapiens) (P06730 whole entry): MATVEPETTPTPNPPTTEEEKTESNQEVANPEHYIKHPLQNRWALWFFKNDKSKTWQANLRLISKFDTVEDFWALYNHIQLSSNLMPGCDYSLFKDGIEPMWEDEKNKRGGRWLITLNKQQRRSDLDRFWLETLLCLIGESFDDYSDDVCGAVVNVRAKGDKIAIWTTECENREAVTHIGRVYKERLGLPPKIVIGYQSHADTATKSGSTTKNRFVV
Method in brief: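 MDA-MB-231 cells were pretreated with inhibitor for 3 h and then UV-irradiated. They recovered for 40 min at 37 °C with the inhibitor still present. Total lysates were immunoblotted for phospho-eIF4E and pathway markers (p-MNK1, p-p38, p-HSP27, p-ERK, p-p90RSK).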

[16] = molecular target: T3, MAP kinase-interacting serine/threonine-protein kinase 1/2 (Homo sapiens); assay: Inhibition of MNK1/MNK2 in human MDA-MB-231 cells assessed as inhibition of eIF4E phosphorylation at 20 uM incubated for 24 hrs by Western blot analysis; type: cell-based; method in brief: as §1
[17] = molecular target: T3, MAP kinase-interacting serine/threonine-protein kinase 1/2 (Homo sapiens); assay: Inhibition of MNK1/MNK2 in human MCF7 cells assessed as inhibition of eIF4E phosphorylation incubated for 24 hrs by Western blot analysis; type: cell-based; conditions: dose 0.3-10 µM, DDE = dose-dependent effect
MDA-MB-231 [18] = assay: Cytotoxicity against human MDA-MB-231 cells assessed as reduction in cell viability at 20 uM measured after 72 hrs by crystal violet staining based assay relative to control; type: functional; method in brief: as §4
IMR-90 [19] = assay: Cytotoxicity against human IMR-90 cells assessed as increase in dead cells at 2.5 to 40 uM by Hoechst/propidium iodide staining based microscopic analysis; type: toxicity, cell-based; conditions: imr-90, 40 µM, dose 2.5-40 µM
Method in brief: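 Cells were grown and treated for 72 h as in the crystal violet assay, with cisplatin and DMSO as controls. Before fixation, PI (2.5 μM) and Hoechst (0.05 mg/mL) were added to the medium for 30 min. At least 100 cells per condition were counted microscopically, and PI-positive cells were scored as a percentage of Hoechst-positive cells. Three independent experiments were done.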

Compound | Activity [3] [%] | Activity [4] [%] | also measured
Cc1cc(Nc2cc(N)ncn2)c(=O)n2c1C(=O)NC21CCCCC1 | – | – | Activity [1]: Active; Activity (HEK293): Active; Activity [2]: Active
COc1cccc(-c2cc(-c3ccc(F)cc3)c3c(N)n[nH]c3n2)c1 | 51 | 82 | –
COc1ccc(-c2cc(-c3ccc(C)cc3)c3c(N)n[nH]c3n2)cc1 | 45 | 82 | –
COc1ccccc1-c1cc(-c2ccc(C)cc2)c2c(N)n[nH]c2n1 | 61 | 123 | –
COc1ccc(-c2cc(-c3ccc(OC)cc3)c3c(N)n[nH]c3n2)cc1 | 60 | 101 | –
Cn1nc(N)c2cccnc21 | 106 | 95 | –
COc1ccc(-c2cc(-c3ccccc3OC)nc3[nH]nc(N)c23)cc1 | 63 | 109 | –
Cn1nc(N)c2c(-c3ccccc3)cc(-c3ccccc3)nc21 | 80 | 117 | –
Nc1n[nH]c2nc(-c3ccccc3)cc(-c3ccccc3)c12 | 14 | 52 | inhibition [5]: Dde; GI50 (MDA-MB-231 [8]): 15.1 µM; Activity (IMR-90 [9]): Non-Toxic; GI50 (MCF7): 8.46 µM; GI50 (MDA-MB-468): 14.5 µM; Activity (MDA-MB-231 [10]): Dde; inhibition [11]: Dde; inhibition [12]: Dde; inhibition [13]: Tde; GI50 (IMR-90 [14]): > 40 µM; inhibition [15]: Active; inhibition [16]: Active; inhibition [17]: Dde; Activity (MDA-MB-231 [18]): 60%; Activity (IMR-90 [19]): Non-Toxic

Further lines, with some results ahead:

Activity [3] [%] | Activity [4] [%] | Compound | also measured
41 | 92 | COc1ccc(-c2cc(-c3cccc(OC)c3)nc3[nH]nc(N)c23)cc1 | –
97 | 99 | Nc1c2cc(-c3c(Cl)cccc3Cl)c(Cl)nc2nn1-c1ccccc1 | –
94 | 154 | COc1ccc(-c2cc(-c3ccc(OC)cc3)c3c(N)nn(C)c3n2)cc1 | –
25 | 74 | COc1ccc(-c2cc(-c3ccccc3)nc3[nH]nc(N)c23)cc1 | –
38 | 74 | COc1cccc(-c2cc(-c3ccccc3)c3c(N)n[nH]c3n2)c1 | inhibition [5]: Dde; IC50 [6]: 22 µM; Ratio IC50 (Homo sapiens): 4; IC50 [7]: 4.2 µM
103 | 102 | Nc1c2c(-c3ccccc3)c(Cl)c(Cl)nc2nn1-c1ccccc1 | –
102 | 145 | COc1ccc(-c2cc(-c3ccccc3)nc3c2c(N)nn3C)cc1 | –
31 | 62 | Nc1n[nH]c2nc(-c3ccccc3)cc(-c3ccc(F)cc3)c12 | inhibition [5]: Dde; IC50 [6]: 4.1 µM; Ratio IC50 (Homo sapiens): 4; IC50 [7]: 1.3 µM
95 | 102 | Nc1n[nH]c2ncccc12 | –
